Experimental data taken from ChEMBL document CHEMBL1629579, “Correlating echinocandin MIC and kinetic inhibition of fks1 mutant glucan synthases for Candida albicans: implications for interpretive breakpoints” (Antimicrob Agents Chemother, 2009).
≈ marks a conversion by molar mass, not a printed value. Numbered stars: 1 amine (or outer) side, 2 acyl side, 3 side chain; on linkers, the order of the positions; unused ones are H or OH. Bridge positions count the residues as written; N and C are the ends. Square brackets hold non-standard residues; d marks the D form. Peptide text beside a SMILES is read from it. * marks the point of attachment. hTyr(3S-OH,4S-OH,3'-OSO3H) = N[C@H](C(=O)O)[C@H](O)[C@@H](O)c1ccc(O)c(OS(=O)(=O)O)c1; pTerphenylCO(4''-OnC5H11) = CCCCCOc1ccc(-c2ccc(-c3ccc(C(=O)*)cc3)cc2)cc1; Orn(4R-OH,5R-OH) = O=C([C@H](C[C@@H](O)[C@@H](O)N[*:3])N[*:1])[*:2]; hTyr(3S-OH,4S-OH) = N[C@H](C(=O)O)[C@H](O)[C@@H](O)c1ccc(O)cc1; Pro(3S-OH,4S-Me) = C[C@H]1CN[C@H](C(=O)O)[C@H]1O; X1 = CCCCCOc1ccc(-c2cc(-c3ccc(C(=O)*)cc3)no2)cc1; Gln(3R-OH) = NC(=O)C[C@@H](O)[C@H](N)C(=O)O; Hyp = O=C(O)[C@@H]1C[C@@H](O)CN1

What was measured:
Candida albicans [1] = assay: Selectivity ratio of Ki for Candida albicans 89 1,3-beta-D-glucan synthase subunit FKS1p C1934A mutant to Ki for Candida albicans SC5314 wild type 1,3-beta-D-glucan synthase subunit FKS1p
Candida albicans [2] = assay: Selectivity ratio of Ki for Candida albicans A15-10 1,3-beta-D-glucan synthase subunit FKS1p T1933C mutant to Ki for Candida albicans SC5314 wild type 1,3-beta-D-glucan synthase subunit FKS1p
Candida albicans [3] = assay: Antimicrobial activity against Candida albicans 1002 by M27-A3 method in presence of 50% human serum; format: functional
In short: (§1)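 Broth microdilution per CLSI M27-A3 in RPMI 1640, done in triplicate on three separate days. Each strain was tested with and without 50% human serum. C. krusei ATCC 6258 and C. parapsilosis ATCC 22019 served as QC strains. Arithmetic means are reported, and geometric means were used for comparison.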

Candida albicans [4] = assay: Selectivity ratio of Ki for Candida albicans 177 1,3-beta-D-glucan synthase subunit FKS1p T1922C mutant to Ki for Candida albicans SC5314 wild type 1,3-beta-D-glucan synthase subunit FKS1p
Candida albicans [5] = assay: Activity at Candida albicans 149 1,3-beta-D-glucan synthase subunit FKS1p G1942T mutant
In short: (§2)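 Product-entrapped 1,3-β-D-glucan synthase from cells grown in YPD at 37°C to early stationary phase. Wells held 50 mM HEPES pH 7.5, 10% glycerol, 1.5 mg/ml BSA, 25 mM KF, 1 mM EDTA, 25 μM GTP-γ-S, 1 μg enzyme and [3H]UDPG (0.015–2 mM). Reactions ran 60 min at 25°C. Vmax and Km came from Lineweaver-Burke plots, in triplicate.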

Candida albicans [6] = assay: Selectivity ratio of Ki for Candida albicans 2762 1,3-beta-D-glucan synthase subunit FKS1p T1922C mutant to Ki for Candida albicans SC5314 wild type 1,3-beta-D-glucan synthase subunit FKS1p
[7] = Inhibition of Candida albicans 85 1,3-beta-D-glucan synthase subunit FKS1p C1934T mutant
In short: (§3)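 Enzyme is product-entrapped 1,3-β-D-glucan synthase, enriched from membranes of each strain grown at 37°C with shaking in YPD broth to early stationary phase. Filtration polymerization assay uses [3H]UDPG, started by adding enzyme and run 60 min at 25°C. Echinocandins are added as serial dilutions, with 1% DMSO controls for anidulafungin. IC50 is from a variable-slope sigmoidal fit; values are triplicate arithmetic means.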

Candida albicans [8] = assay: Antimicrobial activity against Candida albicans 121 harboring FKS1 G4082A mutant gene and FKS1 hotspot2 R1361H mutant gene by M27-A3 method in presence of 50% human serum; format: functional; in short: as §1
Candida albicans [9] = assay: Selectivity ratio of Ki for Candida albicans 121 1,3-beta-D-glucan synthase subunit FKS1p G4082A mutant to Ki for Candida albicans SC5314 wild type 1,3-beta-D-glucan synthase subunit FKS1p
Candida albicans [10] = assay: Selectivity ratio of Ki for Candida albicans 194 1,3-beta-D-glucan synthase subunit FKS1p C1934T/G4082R mutant to Ki for Candida albicans SC5314 wild type 1,3-beta-D-glucan synthase subunit FKS1p
Candida albicans [11] = assay: Antimicrobial activity against Candida albicans 90 harboring FKS1 G4082R mutant gene and FKS1 hotspot2 R1361R/H mutant gene by M27-A3 method in presence of 50% human serum; format: functional; in short: as §1
Candida albicans [12] = assay: Antimicrobial activity against Candida albicans 90028 by M27-A3 method; format: functional
In short: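 Broth microdilution per CLSI M27-A3 in RPMI 1640, with and without 50% human serum, in triplicate. C. krusei ATCC 6258 and C. parapsilosis ATCC 22019 served as quality-control strains. MIC reported as arithmetic mean of three repetitions on separate days.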

Candida albicans [13] = assay: Activity at Candida albicans 122 1,3-beta-D-glucan synthase subunit FKS1p C1946A mutant; in short: as §2
Candida albicans [14] = assay: Activity at Candida albicans 1002 1,3-beta-D-glucan synthase subunit FKS1p
In short: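 Glucan synthase from cells grown at 37°C with vigorous shaking to early stationary phase in YPD. Membrane enzyme enriched by product entrapment. Serial echinocandin dilutions; ANF controls held 1% DMSO. Reaction started by adding enzyme, run 60 min at 25°C in a filtration polymerization assay, stopped on ice. IC50 from a variable-slope sigmoidal fit; means of three repetitions on separate days.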

[15] = Inhibition of Candida albicans 36082 1,3-beta-D-glucan synthase subunit FKS1p; in short: as §3
Candida albicans [16] = assay: Selectivity ratio of Ki for Candida albicans 5415 1,3-beta-D-glucan synthase subunit FKS1p T1933C mutant to Ki for Candida albicans SC5314 wild type 1,3-beta-D-glucan synthase subunit FKS1p
Candida albicans [17] = assay: Antimicrobial activity against Candida albicans 90 harboring FKS1 G4082R mutant gene and FKS1 hotspot2 R1361R/H mutant gene by M27-A3 method; format: functional; in short: as §1
[18] = Inhibition of Candida albicans A15-10 1,3-beta-D-glucan synthase subunit FKS1p T1933C mutant; in short: as §3
Candida albicans [19] = assay: Antimicrobial activity against Candida albicans SC5314 by M27-A3 method in presence of 50% human serum; format: functional; in short: as §1
Candida albicans [20] = assay: Antimicrobial activity against Candida albicans 194 harboring FKS1 C1934T/G4082R mutant gene and FKS1 hotspot1 S645F mutant gene and FKS1 hotspot2 R1361R/H mutant gene by M27-A3 method in presence of 50% human serum; format: functional; in short: as §1
Candida albicans [21] = assay: Selectivity ratio of Ki for Candida albicans 85 1,3-beta-D-glucan synthase subunit FKS1p C1934T mutant to Ki for Candida albicans SC5314 wild type 1,3-beta-D-glucan synthase subunit FKS1p
[22] = Inhibition of Candida albicans 1002 1,3-beta-D-glucan synthase subunit FKS1p
In short: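 Product-entrapped glucan synthase from YPD-grown cells (37°C, early stationary phase) in a filtration polymerization assay with [3H]UDPG. Echinocandin serial dilutions were added, with 1% DMSO in controls for anidulafungin. Reactions were started with enzyme, run 60 min at 25°C and stopped on ice. IC50 came from a variable-slope sigmoidal fit, in triplicate.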

Candida albicans [23] = assay: Selectivity ratio of Ki for Candida albicans A15 1,3-beta-D-glucan synthase subunit FKS1p T1933Y mutant to Ki for Candida albicans SC5314 wild type 1,3-beta-D-glucan synthase subunit FKS1p
Candida albicans [24] = assay: Antimicrobial activity against Candida albicans 119 harboring FKS1 T1921C mutant gene and FKS1 hotspot1 F641L mutant gene by M27-A3 method in presence of 50% human serum; format: functional; in short: as §1
Candida albicans [25] = assay: Selectivity ratio of Ki for Candida albicans 205 1,3-beta-D-glucan synthase subunit FKS1p T1933C mutant to Ki for Candida albicans SC5314 wild type 1,3-beta-D-glucan synthase subunit FKS1p
Candida albicans [26] = assay: Selectivity ratio of Ki for Candida albicans 149 1,3-beta-D-glucan synthase subunit FKS1p G1942T mutant to Ki for Candida albicans SC5314 wild type 1,3-beta-D-glucan synthase subunit FKS1p

SMILES | MIC (Candida albicans [3]) [µg/mL] | Km (Candida albicans [5]) [µM] | Vmax (Candida albicans [5]) [nmol/min] | IC50 [7] [µg/mL] | Ki [7] [µg/mL] | MIC (Candida albicans [8]) [µg/mL] | MIC (Candida albicans [11]) [µg/mL] | MIC (Candida albicans [12]) [µg/mL] | Km (Candida albicans [13]) [µM] | Vmax (Candida albicans [13]) [nmol/min] | Km (Candida albicans [14]) [µM] | Vmax (Candida albicans [14]) [nmol/min] | IC50 [15] [µg/mL] | Ki [15] [µg/mL] | MIC (Candida albicans [17]) [µg/mL] | IC50 [18] [µg/mL] | Ki [18] [µg/mL] | MIC (Candida albicans [19]) [µg/mL] | MIC (Candida albicans [20]) [µg/mL] | IC50 [22] [µg/mL] | further results
CCCCCOc1ccc(-c2ccc(-c3ccc(C(=O)N[C@H]4C[C@@H](O)[C@@H](O)NC(=O)[C@@H]5[C@@H](O)[C@@H](C)CN5C(=O)[C@H]([C@@H](C)O)NC(=O)[C@H]([C@H](O)[C@@H](O)c5ccc(O)cc5)NC(=O)[C@@H]5C[C@@H](O)CN5C(=O)[C@H]([C@@H](C)O)NC4=O)cc3)cc2)cc1 [ANIDULAFUNGIN] ({pTerphenylCO(4''-OnC5H11)}-[Orn(4R-OH,5R-OH)]T[Hyp][hTyr(3S-OH,4S-OH)]T[Pro(3S-OH,4S-Me)]; lactam 1-C) | 0.44 | 32 | 1.22 | 0.787 (≈ 0.69 µM) | 0.44593 (≈ 0.391 µM) | 8 | 4 | 0.03 (≈ 0.0263 µM) | 152 | 1.95 | 122 | 5.8 | 0.00151 (≈ 0.00132 µM) | 0.00143 (≈ 0.00125 µM) | 0.25 (≈ 0.219 µM) | 0.901 (≈ 0.79 µM) | 2.5637 (≈ 2.25 µM) | 0.5 | 8 | 0.00796 (≈ 0.00698 µM) | Ratio Ki (Candida albicans [1]): > 100; Ratio Ki (Candida albicans [2]): > 100; Ratio Ki (Candida albicans [4]): > 100; Ratio Ki (Candida albicans [6]): > 100; Ratio Ki (Candida albicans [9]): > 100; Ratio Ki (Candida albicans [10]): > 100; Ratio Ki (Candida albicans [16]): > 100; Ratio Ki (Candida albicans [21]): > 100; Ki [22]: 0.00239 µg/mL (≈ 0.0021 µM); Ratio Ki (Candida albicans [23]): > 100; MIC (Candida albicans [24]): 2 µg/mL; Ratio Ki (Candida albicans [25]): > 100; Ratio Ki (Candida albicans [26]): > 100
CC[C@H](C)C[C@H](C)CCCCCCCCC(=O)N[C@H]1C[C@@H](O)[C@@H](NCCN)NC(=O)[C@@H]2[C@@H](O)CCN2C(=O)[C@H]([C@H](O)CCN)NC(=O)[C@H]([C@H](O)[C@@H](O)c2ccc(O)cc2)NC(=O)[C@@H]2C[C@@H](O)CN2C(=O)[C@H]([C@@H](C)O)NC1=O [CASPOFUNGIN] | 0.5 | 32 | 1.22 | 0.4591 (≈ 0.42 µM) | 0.51933 (≈ 0.475 µM) | 8 | 4 | 0.21 (≈ 0.192 µM) | 152 | 1.95 | 122 | 5.8 | 0.0009 (≈ 0.000823 µM) | 0.00095 (≈ 0.000869 µM) | 1 (≈ 0.915 µM) | 0.3224 (≈ 0.295 µM) | 1.358 (≈ 1.24 µM) | 0.5 | 8 | 0.00175 (≈ 0.0016 µM) | Ki [22]: 0.00626 µg/mL (≈ 0.00573 µM); MIC (Candida albicans [24]): 8 µg/mL
CCCCCOc1ccc(-c2cc(-c3ccc(C(=O)N[C@H]4C[C@@H](O)[C@@H](O)NC(=O)[C@@H]5[C@@H](O)[C@@H](C)CN5C(=O)[C@H]([C@H](O)CC(N)=O)NC(=O)[C@H]([C@H](O)[C@@H](O)c5ccc(O)c(OS(=O)(=O)O)c5)NC(=O)[C@@H]5C[C@@H](O)CN5C(=O)[C@H]([C@@H](C)O)NC4=O)cc3)no2)cc1 [MICAFUNGIN] (X1-[Orn(4R-OH,5R-OH)]T[Hyp][hTyr(3S-OH,4S-OH,3'-OSO3H)][Gln(3R-OH)][Pro(3S-OH,4S-Me)]; lactam 1-C) | 0.5 | 32 | 1.22 | 0.4498 (≈ 0.354 µM) | 1.28919 (≈ 1.01 µM) | 8 | 4 | 0.03 (≈ 0.0236 µM) | 152 | 1.95 | 122 | 5.8 | 0.0102 (≈ 0.00803 µM) | 0.02353 (≈ 0.0185 µM) | 0.5 (≈ 0.394 µM) | 1.194 (≈ 0.94 µM) | 2.2495 (≈ 1.77 µM) | 0.5 | 8 | 0.05334 (≈ 0.042 µM) | Ki [22]: 0.03452 µg/mL (≈ 0.0272 µM); MIC (Candida albicans [24]): 8 µg/mL
